Test results reported in ChEMBL document CHEMBL4411269, “Required Immunoproteasome Subunit Inhibition Profile for Anti-Inflammatory Efficacy and Clinical Candidate KZR-616 ((2 S,3 R)- N-(( S)-3-(Cyclopent-1-en-1-yl)-1-(( R)-2-methyloxiran-2-yl)-1-oxopropan-2-yl)-3-hydroxy-3-(4-methoxyphenyl)-2-(( S)-2-(2-morpholinoacetamido)propanamido)propenamide)” (J Med Chem, 2018).
Values after ≈ are worked out from the molar mass of the structure shown. Active and inactive are the calls of the source. The calls are words filed in the database; no cut-off is given here.

Assays:
[1] = Solubility of the compound in phosphate buffer at pH 7.2 at 10 mg/ml after 24 hrs by HPLC-UV method; assay type: physicochemical
Outline: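 Compound shaken at a target 10 mg/mL in 50 mM potassium phosphate buffer for 24 h at 25 °C, then centrifuged at 15 000 rpm for 15 min. Supernatant diluted 100-fold in DMSO and quantified by HPLC-UV (220/254/280 nm) against a three-level DMSO standard curve, in duplicate.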

[2] = target: T1, Proteasome subunit beta type-9 (Homo sapiens, UniProt P28065); test: Inhibition of LMP2 in human MOLT4 cells by ELISA; assay type: cell-based
T1 sequence (P28065 whole entry): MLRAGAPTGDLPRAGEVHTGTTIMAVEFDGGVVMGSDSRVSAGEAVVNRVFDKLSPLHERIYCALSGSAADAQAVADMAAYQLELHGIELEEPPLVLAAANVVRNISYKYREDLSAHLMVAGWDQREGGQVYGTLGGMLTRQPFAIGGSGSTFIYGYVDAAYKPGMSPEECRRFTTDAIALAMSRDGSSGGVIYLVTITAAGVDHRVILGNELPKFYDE

[3] = target: T2, Proteasome subunit beta type-8 (Mus musculus, UniProt P28063); test: Inhibition of LMP7 in mouse A20 cells by ELISA; assay type: cell-based
T2 sequence (P28063 whole entry): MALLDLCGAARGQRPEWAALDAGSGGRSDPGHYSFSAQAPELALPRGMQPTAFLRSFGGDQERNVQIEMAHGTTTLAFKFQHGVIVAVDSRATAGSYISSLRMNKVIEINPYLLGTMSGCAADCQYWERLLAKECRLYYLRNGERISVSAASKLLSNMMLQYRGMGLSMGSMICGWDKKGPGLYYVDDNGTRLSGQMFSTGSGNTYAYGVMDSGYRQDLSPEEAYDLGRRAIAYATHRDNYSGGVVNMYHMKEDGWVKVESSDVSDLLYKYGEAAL
Outline: (§1)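 Mouse A20 B-cell lymphoma cell lysate (1 mg/mL, hypotonic 20 mM Tris pH 8, 5 mM EDTA) treated with serially diluted compound for 1 h at 25 °C. Then 5 μM biotinylated active-site probe for 2 h at 25 °C, guanidine denaturation and streptavidin bead capture. Subunit-specific antibody and HRP chemiluminescence, signal normalized to protein, IC50 from percent activity versus DMSO controls.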

[4] = target: T3, Proteasome subunit beta type-5 (Mus musculus, UniProt O55234); test: Inhibition of 20S proteosome beta 5 in mouse A20 cells by ELISA; assay type: cell-based
T3 sequence (O55234 whole entry): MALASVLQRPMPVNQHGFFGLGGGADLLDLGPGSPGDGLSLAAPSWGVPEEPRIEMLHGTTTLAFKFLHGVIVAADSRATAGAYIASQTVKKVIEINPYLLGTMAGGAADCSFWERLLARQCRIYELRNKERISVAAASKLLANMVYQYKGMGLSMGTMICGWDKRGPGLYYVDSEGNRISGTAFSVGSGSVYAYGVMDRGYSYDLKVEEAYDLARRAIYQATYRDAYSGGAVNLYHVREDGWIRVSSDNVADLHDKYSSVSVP

[5] = Half life in Sprague-Dawley rat at 2 to 9 mg/kg, iv administered as bolus dose by LC/MS-MS analysis; assay type: ADME, organism-based; settings: in vivo
[6] = target: T4, Proteasome subunit beta type-10 (Homo sapiens, UniProt P40306); test: Inhibition of MECL1 in human MOLT4 cells by ELISA; assay type: cell-based
T4 sequence (P40306 whole entry): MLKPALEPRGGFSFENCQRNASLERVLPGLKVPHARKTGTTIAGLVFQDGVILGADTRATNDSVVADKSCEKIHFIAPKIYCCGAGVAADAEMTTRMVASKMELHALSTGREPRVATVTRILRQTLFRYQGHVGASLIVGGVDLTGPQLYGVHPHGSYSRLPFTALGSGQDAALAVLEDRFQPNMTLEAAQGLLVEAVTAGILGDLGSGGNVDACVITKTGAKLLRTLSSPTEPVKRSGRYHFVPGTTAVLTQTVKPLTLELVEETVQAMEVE

[7] = target: T5, Proteasome subunit beta type-8 (Homo sapiens, UniProt P28062); test: Inhibition of LMP7 in human MOLT4 cells by ELISA; assay type: cell-based
T5 sequence (P28062 whole entry): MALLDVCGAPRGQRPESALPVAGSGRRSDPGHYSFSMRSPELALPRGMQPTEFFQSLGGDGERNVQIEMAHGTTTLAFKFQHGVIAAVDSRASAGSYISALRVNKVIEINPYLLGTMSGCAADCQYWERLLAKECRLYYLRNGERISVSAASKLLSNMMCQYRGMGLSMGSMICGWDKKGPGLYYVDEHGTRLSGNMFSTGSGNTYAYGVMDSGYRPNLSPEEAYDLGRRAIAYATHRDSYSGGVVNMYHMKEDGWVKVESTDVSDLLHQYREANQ

[8] = target: T6, Proteasome Macropain subunit MB1 (Homo sapiens, UniProt P28074); test: Inhibition of 20S proteosome beta 5 in human MOLT4 cells by ELISA; assay type: cell-based
T6 sequence (P28074 whole entry): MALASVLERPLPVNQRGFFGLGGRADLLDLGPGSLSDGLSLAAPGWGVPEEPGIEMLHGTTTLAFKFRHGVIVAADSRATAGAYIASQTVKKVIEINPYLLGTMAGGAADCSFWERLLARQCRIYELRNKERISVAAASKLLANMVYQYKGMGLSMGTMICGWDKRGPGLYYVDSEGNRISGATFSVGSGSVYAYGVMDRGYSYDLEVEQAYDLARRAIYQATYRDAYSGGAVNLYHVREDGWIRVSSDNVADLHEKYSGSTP

[9] = target: T7, Proteasome subunit beta type-9 (Mus musculus, UniProt P28076); test: Inhibition of LMP2 in mouse A20 cells by ELISA; assay type: cell-based; outline: as §1
T7 sequence (P28076 whole entry): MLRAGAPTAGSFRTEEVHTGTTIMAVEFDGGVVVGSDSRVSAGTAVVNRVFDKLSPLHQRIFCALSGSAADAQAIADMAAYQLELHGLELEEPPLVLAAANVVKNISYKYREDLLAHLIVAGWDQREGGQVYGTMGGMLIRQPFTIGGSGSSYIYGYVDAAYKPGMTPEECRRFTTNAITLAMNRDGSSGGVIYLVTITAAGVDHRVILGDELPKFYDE

[10] = target: T8, Proteasome subunit beta type-10 (Mus musculus, UniProt O35955); test: Inhibition of MECL1 in mouse A20 cells by ELISA; assay type: cell-based; outline: as §1
T8 sequence (O35955 whole entry): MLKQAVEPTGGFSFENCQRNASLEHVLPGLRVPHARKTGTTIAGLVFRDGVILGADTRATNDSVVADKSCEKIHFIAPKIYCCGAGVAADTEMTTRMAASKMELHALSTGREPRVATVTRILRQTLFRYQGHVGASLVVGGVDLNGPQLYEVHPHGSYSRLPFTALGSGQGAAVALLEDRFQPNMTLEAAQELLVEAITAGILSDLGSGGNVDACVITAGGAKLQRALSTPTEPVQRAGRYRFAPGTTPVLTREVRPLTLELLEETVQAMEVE

[11] = tested on: PBMC; test: Antiinflammatory activity in human PBMC assessed as reduction in LPS-stimulated IL-6 expression at 250 nM preincubated for 1 hr followed by LPS stimulation measured after 24 hrs by ELISA; assay type: functional, cell-based
Outline: (§2)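 Cryopreserved healthy-donor PBMC in RPMI 1640 with 5% heat-inactivated FBS, 250 000 cells/well. Compound (0.1% DMSO final) for 1 h at 37 °C, 5% CO2, then 4 washes with medium. Stimulated with 1 μg/mL LPS for 24 h; supernatant TNFα, IL-6 and IL-12/23p40 by electrochemiluminescent immunoassay. Mean level relative to DMSO controls, n = 6.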

[12] = target: T9, Proteasome subunit beta type-8 (Homo sapiens) (UniProt P28062); test: Inhibition of LMP7 in human PBMC at 250 nM by ELISA
T9 sequence (whole entry): T5 sequence (P28062 whole entry)
Outline: (§3)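 Cryopreserved healthy-donor human PBMC in RPMI 1640 with 5% heat-inactivated FBS, exposed to compound (0.1% DMSO final) for 1 h at 37 °C, 5% CO2, then washed. Subunit-specific active-site occupancy read by ProCISE: biotinylated active-site probe binding, denaturation, streptavidin capture, subunit-specific antibody and HRP chemiluminescence. Signal normalized to protein and expressed relative to DMSO controls.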

[13] = tested on: PBMC; test: Antiinflammatory activity in human PBMC assessed as reduction in anti-CD3/CD28 antibody-stimulated TNF-alpha expression at 250 nM preincubated for 1 hr followed by anti-CD3/CD28 antibody stimulation measured after 24 hrs by ELISA; assay type: functional, cell-based
Outline: (§4)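 Healthy-donor PBMC, thawed from cryopreservation, 250 000 cells/well in RPMI 1640/5% FBS. Pretreated 1 h at 37 °C with compound alone or combined (0.1% DMSO final), washed 4 times, then stimulated 24 h with anti-CD3 and anti-CD28 antibodies. TNFα and IFNγ in supernatants by electrochemiluminescent ELISA; expressed relative to DMSO-treated controls (n = 6).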

[14] = tested on: PBMC; test: Antiinflammatory activity in human PBMC assessed as reduction in LPS-stimulated TNF-alpha expression at 250 nM preincubated for 1 hr followed by LPS stimulation measured after 24 hrs by ELISA; assay type: functional, cell-based; outline: as §2
[15] = tested on: PBMC; test: Antiinflammatory activity in human PBMC assessed as reduction in anti-CD3/CD28 antibody-stimulated IFN-gamma expression at 250 nM preincubated for 1 hr followed by anti-CD3/CD28 antibody stimulation measured after 24 hrs by ELISA; assay type: functional, cell-based; outline: as §4
[16] = target: T10, Proteasome subunit beta type-9 (Homo sapiens) (UniProt P28065); test: Inhibition of LMP2 in human PBMC at 250 nM by ELISA; outline: as §3
T10 sequence (whole entry): T1 sequence (P28065 whole entry)

[17] = tested on: PBMC; test: Antiinflammatory activity in human PBMC assessed as reduction in LPS-stimulated p40 subunit of […] expression at 250 nM preincubated for 1 hr followed by LPS stimulation measured after 24 hrs by ELISA; assay type: functional, cell-based; outline: as §2
[18] = target: Proteasome subunit beta type-2 (Mus musculus, UniProt Q9R1P3); test: Inhibition of 20S proteosome beta 2 in mouse A20 cells by ELISA; assay type: cell-based
Proteasome subunit beta type-2, sequence (Q9R1P3 whole entry): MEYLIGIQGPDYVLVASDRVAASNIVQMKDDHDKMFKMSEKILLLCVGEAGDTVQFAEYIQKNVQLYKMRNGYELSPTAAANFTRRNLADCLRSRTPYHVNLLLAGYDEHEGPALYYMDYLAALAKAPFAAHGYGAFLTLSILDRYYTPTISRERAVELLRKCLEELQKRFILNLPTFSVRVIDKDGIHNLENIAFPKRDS

| SMILES | solubility at 24 h [1] | IC50 [2] | IC50 [3] | IC50 [4] | IC50 [6] | IC50 [7] | IC50 [8] | IC50 [9] | also measured |
| --- | --- | --- | --- | --- | --- | --- | --- | --- | --- |
| COc1ccc(C[C@H](NC(=O)[C@H](C)NC(=O)CN2CCOCC2)C(=O)N[C@@H](CC2=CCCC2)C(=O)[C@@]2(C)CO2)cc1 | 2730 µg/mL (≈ 4790 µM) | 0.223 µM | 0.11 µM | 0.694 µM | – | – | – | – | – |
| CC(C)C[C@H](NC(=O)[C@H](CCc1ccccc1)NC(=O)CN1CCOCC1)C(=O)N[C@@H](Cc1ccccc1)C(=O)N[C@@H](CC(C)C)C(=O)[C@@]1(C)CO1 [CARFILZOMIB] | – | – | – | – | – | – | – | – | half-life [5]: < 15 min |
| COc1ccc(C[C@H](NC(=O)[C@@H](C)NC(=O)[C@H]2CC[C@H](O)CC2)C(=O)N[C@@H](Cc2ccccc2)C(=O)[C@@]2(C)CO2)cc1 | 240 µg/mL (≈ 414 µM) | 3.53 µM | 0.262 µM | 0.507 µM | > 25 µM | 0.023 µM | 0.782 µM | – | – |
| CC1=C(C(=O)N[C@H](C)C(=O)N[C@@H](Cc2c[nH]c3ccccc23)C(=O)N[C@@H](Cc2ccccc2)C(=O)[C@@]2(C)CO2)Cc2ccccc21 | 0.75 µg/mL (≈ 1.21 µM) | 2.21 µM | 0.573 µM | 1.36 µM | > 25 µM | 0.039 µM | 1.67 µM | 4.78 µM | – |
| COc1ccc(C[C@H](NC(=O)[C@H](C)NC(=O)CN2CCOCC2)C(=O)N[C@@H](Cc2ccccc2)C(=O)[C@@]2(C)CO2)cc1 | < 0.5 µg/mL | – | 0.098 µM | 0.401 µM | – | – | – | 0.328 µM | IC50 [10]: 0.699 µM; Activity [11]: Active; inhibition [12]: Active; Activity [13]: Active; Activity [14]: Active; Activity [15]: Active; inhibition [16]: Active; inhibition [17]: Active |
| COc1ccc(C[C@H](NC(=O)[C@@H](C)NC(=O)[C@H]2CC[C@H](O)CC2)C(=O)N[C@@H](CC2CCC2)C(=O)[C@@]2(C)CO2)cc1 | 979 µg/mL (≈ 1760 µM) | – | 0.556 µM | 6.81 µM | – | – | – | – | – |
| COc1ccc(C[C@H](NC(=O)[C@@H](C)NC(=O)C2CCCCC2)C(=O)N[C@@H](Cc2ccccc2)C(=O)[C@@]2(C)CO2)cc1 | 12.1 µg/mL (≈ 21.5 µM) | – | 0.141 µM | 0.118 µM | – | – | – | – | – |
| CC1=C(C(=O)N[C@@H](C)C(=O)N[C@@H](Cc2c[nH]c3ccccc23)C(=O)N[C@@H](Cc2ccccc2)C(=O)[C@@]2(C)CO2)Cc2ccccc21 | 1.85 µg/mL (≈ 2.99 µM) | – | 0.05 µM | 0.047 µM | – | 0.038 µM | 0.054 µM | – | – |
| COc1ccc(C[C@H](NC(=O)[C@@H](C)NC(=O)C2=C(C)c3ccccc3C2)C(=O)N[C@@H](Cc2ccccc2)C(=O)[C@@]2(C)CO2)cc1 | 1.4 µg/mL (≈ 2.3 µM) | – | 0.764 µM | 2.34 µM | – | 0.076 µM | 3.62 µM | – | – |
| CC(C)C[C@H](NC(=O)CN1CCCCCC1)C(=O)N[C@@H](Cc1ccccc1)C(=O)N[C@@H](Cc1ccccc1)C(=O)[C@@]1(C)CO1 | – | 0.415 µM | 0.056 µM | 0.038 µM | 0.097 µM | 0.049 µM | 0.039 µM | 0.415 µM | IC50 [10]: 0.159 µM; IC50 [18]: 0.141 µM |
